DNMT1 block: inhibitors of human DNMT1. DNMT1 molecular beacon, Hinp1I cleavage, fluorescence. 360,000 compounds, 0.83% hits. inhibition (reported as % activation of signal), % at 10 µM. AID 588458; in the data active = inhibition above about 50%
SUMO1 PPI mod: SUMO1-SIM interaction modulation | inhibition, % at 20 µM | 360,000 compounds, 0.33% hits | SUMO1 binding to a labelled peptide, TR-FRET, 1 h; in the data active = inhibition above about 37%
Scp1 inh: Scp-1 (human) phosphatase inhibition. Recombinant Scp1, phosphopeptide, malachite green phosphate absorbance. inhibition, % at 20 µM. 340,000 compounds, 0.88% hits. Q9GZU7;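 active = inhibition above about 50% at 20 µM, limit read from the data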
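Test system: SCP-1 catalytic domain; Buffer or medium: Acidic Tris acetate buffer with magnesium and detergent; Also added: Phosphorylated 17-residue peptide substrate; Compound: single 20 µM dose, 1% DMSO; Schedule: enzyme reaction 45 min at room temperature, colour 5 min, stabilisation 30 min; Signal: Phosphate-binding colour reagent, absorbance read at 630 nm.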
Rpn11 block: blocks the human proteasome subunit Rpn11; O00487; human 26S proteasome, Ub4-pepOG fluorescence polarization; 20S core pre-blocked with epoxomicin; inhibition, % at 20 µM; 360,000 compounds, 0.59% hits; AID 588493;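 active = inhibition at 20 µM, scaled to each plate's controls, above about 33%, limit read from the data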
STEP inh: blocks human striatal-enriched tyrosine phosphatase; P54829; recombinant STEP, OMFP fluorogenic substrate, fluorescence; inhibition, % at 20 µM; 360,000 compounds, 0.25% hits;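 active = inhibition at 20 µM, scaled per plate between control wells, above about 37%, limit read from the data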
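Assay system: isolated STEP enzyme. Buffer or medium: pH 6.0 Bis-Tris with DTT and Tween 20. Also added: fluorogenic phosphatase substrate OMFP at 25 µM final. Dosing: 20 µM, 1% DMSO. Timing: 20 min reaction, room temperature, in the dark. Measured by: fluorescence intensity, excitation 480 nm, emission 540 nm. Evaluation: normalized % inhibition.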
LMPTP block: blocks human LMPTP phosphatase. P24666. recombinant LMPTP-A, OMFP fluorogenic substrate, fluorescence intensity. inhibition, % at 20 µM. 360,000 compounds, 0.22% hits. AID 651560;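 active = compounds that cut the enzyme signal by at least half of the control window in the single-dose screen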
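Test system: LMPTP-A, protein tyrosine phosphatase of low molecular weight; Input: 0.625 nM enzyme; Incubation: 50 min dark incubation at room temperature; Signal: endpoint fluorescence intensity from OMFP dephosphorylation; Read-out basis: % inhibition versus control wells.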
Of the large screens only hits and unclear results are named; the others gave an inactive call. A selection: hits, their analogues and other compounds. The true share with any hit is near 2.3%.

COc1ccc(C)cc1NC(=O)CSc1nnc(-c2cc(C)[nH]n2)n1N	none
CCc1ccc(NC(=O)N2CCN(C(=O)C3CCCO3)CC2)cc1 (configuration not stated)	none
C[n+]1ccccc1/C=C/c1c(F)cccc1F	none
C#CCOCCOCCOCCNc1nc(N2CCN(C(=O)CCCCCCCCCCNC(=O)[C@H](CCCCN)n3cc(C)nn3)CC2)nc(N2CCN(C(=O)CCCCCCCCCCNC(=O)[C@@H]([C@H](C)CC)n3cc(CCCCCN)nn3)CC2)n1	SUMO1 PPI mod 50.7, Rpn11 block 66.8 (no result: Scp1 inh)
C=CCSc1ncc(C(=O)OCC)c(N)n1	none
Cc1ccc2oc(Nc3nc(-c4ccccc4)cc(=O)[nH]3)nc2c1	Scp1 inh 96 (no result: DNMT1 block, SUMO1 PPI mod, Rpn11 block, STEP inh, LMPTP block)
CC(C)Oc1ccc(CN2CCC2(C)C(=O)Nc2ccc(Cl)c(Cl)c2)cc1 (configuration not stated)	none (no result: Scp1 inh)
O=C1C(C2=C(O)c3ccccc3C2=O)=Nc2ccccc21	Scp1 inh 51.7
O=c1c2ccccc2sn1-c1cc(S(=O)(=O)N2CCOCC2)ccc1N1CCOCC1	Scp1 inh 94.1
CN(C)/C=C1\C=C2C(=O)c3ccccc3N2C1=O	DNMT1 block active
COC(=O)CC1=C(C(=O)OC)[C@@H](c2ccccc2[N+](=O)[O-])C(C#N)=C(N)O1	none
C=CCn1c(N)c(C(=O)OC(C)(C)C)c2nc3ccccc3nc21	none
CCN(CC)c1ccc(/C=N/NC(=O)Cc2nnc(NC(=O)Nc3ccccc3)s2)cc1	DNMT1 block 50.2
CNc1ccc2c3c(cccc13)C(=O)N(C)C2=O	DNMT1 block active
O=C(O)c1ccc(S(=O)(=O)/N=C2\C=C(Nc3ccccc3F)C(=O)c3ccccc32)cc1	DNMT1 block 74, SUMO1 PPI mod 75
CCCn1c(SCC(=O)Nc2cc(C(=O)O)ccc2C)nc2sc3c(c2c1=O)CCC3	none
COC(=O)Cn1c(C)c(C(C)=O)c(C(C)=O)c1C	SUMO1 PPI mod 47.9
COc1ccc(C2=CC3=C(Br)C(=O)C(C)(OC(=O)c4cccs4)C(=O)C3=CO2)cc1 (configuration not stated)	SUMO1 PPI mod 44.0
Cc1nnc(C)c2c(C)n(-c3ccc4ncccc4c3)c(C)c12	LMPTP block 54
O=[N+]([O-])c1cc(CN2CCCC2)c2cccnc2c1O	LMPTP block 73.8
O=C(OCCNc1nc(-c2ccccc2)nc2ccccc12)c1cccnc1	LMPTP block 62
COc1ccccc1C(=O)Nc1cc(C)ccc1NC(=O)c1ccco1	none
Nc1nn2c(-c3ccccc3)cc(=O)[nH]c2c1N=Nc1ccc(Br)cc1	LMPTP block 56
CC(/C=C/c1ccco1)=N/NC(=O)c1ccc(C)nc1	none
CCc1ccc(OCC(=O)Nc2ccc(S(=O)(=O)Nc3ccccn3)cc2)cc1	none
CCC(C)(C(=O)NC1CCCCC1)N(Cc1cccs1)C(=O)c1ccc(=O)[nH]c1 (configuration not stated)	none
CCCCN(C)CC(O)Cn1cc(/C=C/C(=O)c2ccc(C)cc2)c2ccccc21 (configuration not stated)	Rpn11 block 46
C[C@]12C=CC(=O)C=C1CC[C@@H]1C2=CC[C@]2(C)[C@@H](C(=O)CN3CCN(c4cc(N5CCCC5)nc(N5CCCC5)n4)CC3)CC[C@@H]12	DNMT1 block 60.6
COc1ccc(-c2cc(C(F)(F)F)nc(SCCC(=O)N3CCN(C)CC3)n2)cc1	none
CC(C)(C)OC(=O)C[C@H]1C/C=C\C[C@H](CC(=O)N[C@H](CO)Cc2ccccc2)C(=O)N2CCC[C@@H]2COC1=O	none
CC1CC(C)CN(C(=O)COC(=O)c2ccc3c(c2)OCCO3)C1 (configuration not stated)	none
CCCCCCCCCCCCCCCCn1cc[n+](C)c1	Rpn11 block 97.2
Cc1nccc2oc(=O)c(NC(=O)c3ccc(Cl)cc3)cc12	none
COc1ccc(-c2nnn(CC(=O)N3CCOCC3)n2)cc1	none
O=C(NCc1n[nH]c(=S)n1-c1ccccc1)c1ccc(S(=O)(=O)N2CCOCC2)cc1	none
CCCC1=C/C(=C/c2ccc(-c3ccccc3OC)o2)C(=O)O1	Rpn11 block 49.3
O=S(=O)(/C=C/C=C/S(=O)(=O)c1ccccc1)c1ccccc1	SUMO1 PPI mod 40.5
CCN(C(=O)COC(=O)CCC(=O)c1cccs1)c1c(N)n(Cc2ccccc2)c(=O)[nH]c1=O	none
COc1cccc(/C=C2/Oc3ccccc3N(CC(=O)NCC3CCCO3)C2=O)c1 (configuration not stated)	none
CC(OC(=O)CCCN=C1NS(=O)(=O)c2ccccc21)C(=O)Nc1ccc(F)c(F)c1F (configuration not stated)	none
COc1cc(N=c2ssnc2Cl)cc(OC)c1OC	LMPTP block 57.4
Cc1c(C(=O)Nc2nc(-c3ccccn3)cs2)oc2ccccc12	Rpn11 block 42, STEP inh 77
COc1cccc(-c2cnc(C(O)c3ccc(-c4ccccc4)cc3)[nH]2)c1 (configuration not stated)	none (no result: Scp1 inh)
Cn1c(N)c(C(=O)COC(=O)c2ccc3c(c2)C(=O)N(c2ccc(Cl)cc2)C3=O)c(=O)n(C)c1=O	SUMO1 PPI mod 64.1
O=C(COC(=O)C1=COCCO1)Nc1ccc(Br)cc1Br	none
CC(C)[C@H](CO)Nc1nc(Nc2ccc(Cl)c(C(=O)O)c2)c2ncn(C(C)C)c2n1	SUMO1 PPI mod 69.0
CCc1c(C)sc2nc3c(C(=O)N4CCOCC4)cc(C(=O)c4cc(F)ccc4O)cn3c(=O)c12	none
Cc1ccc(C2=NNC(=O)C(c3c[nH]c4ccccc34)C2)cc1 (configuration not stated)	SUMO1 PPI mod 55
O=C1C=C(Nc2ccc(F)cc2)c2ccccc2C1=O	DNMT1 block 54.5
COC(=O)C1C2C=CC(C3CC23)C1C(=O)OCC(=O)c1ccccc1 (configuration not stated)	SUMO1 PPI mod 45
CC(C)(C)OC(=O)N[C@H](/C=C/c1ccccc1)C(=O)OC(C)(C)C	none
CC(CC(=O)O)Nc1ccccc1O (configuration not stated)	none
CC(C)n1cnc2c(Nc3cccc(Cl)c3)nc(NCCCO)nc21	none
Cc1cnc(CN(C)C(=O)C2CCC(=O)N(CCc3ccc(Cl)cc3)C2)[nH]1 (configuration not stated)	SUMO1 PPI mod 40.3 (no result: Scp1 inh)
O=[N+]([O-])c1cccc(C2(O)COc3ccccc3O2)c1 (configuration not stated)	none
O=C(OCCNc1nc(-c2ccccc2)nc2ccccc12)c1ccncc1	LMPTP block 62
COC(=O)c1sc(NC(=S)NC(=O)c2ccccc2F)nc1C	LMPTP block 72.6
CNc1nc(NC)c2cn[nH]c2n1	LMPTP block 63
O=[N+]([O-])c1cc(/C=N/O)ccc1Oc1ccccc1Cl	none
Cc1nn2c(-c3ccncc3)ccnc2c1Br	none

Assay outcomes (PubChem)
